Screens deposited in PubChem BioAssay by several laboratories.
Most compounds without a hit are left out; they make up all but 3.3% or so of the library.
GAA850 FXN act: frataxin GAA850 promoter activation; HEK293 lucGAA850 FXN promoter luciferase reporter, 24 h; percent of 10 µM SAHA response; activation, % at 6 µM; 360,000 compounds, 0.56% hits; AID 540364;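 active means activation above the average of all compounds screened plus 3 SD, cutoff fixed separately per campaign, cut at about 7.5% in these data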;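 further: 0% = DMSO wells and 100% = 10 µM SAHA wells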
AHR act: human AHR activation; AID 2796; P35869; AHR-responsive luciferase reporter cells, luminescence; 320,000 compounds, 2.5% hits; activation, % at 5 µM; in the data active means activation above about 47%;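 further: 0% = vehicle wells and 100% = reference agonist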
ABCB6 inh MLPCN: inhibitors of human ABC transporter ABCB6. 360,000 compounds, 0.19% hits. K562-ABCB6 porphyrin accumulation, flow cytometry, 1 h; stronger effect = lower value. fluorescence ratio to DMSO, % at 10 µM. Q9NP58;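 active means fluorescence ratio to DMSO below 75%, the collection mean minus 3 SD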;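 further: signal is porphyrin accumulated inside mitochondria; 100% equals median channel fluorescence of DMSO control wells; lower ratio means ABCB6 inhibition with less porphyrin fluorescence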
STAT3 act-1: increases IL-6 driven STAT3 reporter signal. activation (% of control), % at 5.6 µM. U3A cells, IL-6 STAT3-luciferase reporter, luminescence; 100% = signal with IL-6 EC80 alone. 190,000 compounds, 0.91% hits;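 active means activation above the screen-wide mean of compound activation plus 3 SD, cut at about 130% in these data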;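 further: 0% = background luminescence of wells with medium and substrate only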
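Test system: STAT3-luciferase reporter U3A cells; Detection: reporter luminescence signal; Times: 1 h compound pre-exposure, 6 h IL-6 stimulation, 37 °C; Benchmarks: IL-6-only high control; Also added: IL-6 stimulus at 33 ng/mL final.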
STAT3 act-2: STAT3 activation, confirmation assay | 1,200 compounds, 64% hits | U3A STAT3-luciferase reporter, IL-6 potentiation, luminescence; U3A cells lack STAT1; 100 means same as IL-6 alone | AID 1267 | shares compounds with STAT3 act-1 | potentiation (% of control), % at 5.7 µM;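 active means percent activation of the STAT3 luciferase reporter above a set limit taken from the earlier primary screen, cut at about 130% in these data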;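 further: 0% = background signal of medium plus substrate and 100% = median of IL-6 with DMSO wells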
NFkB act 2: NF-kappaB activation in STAT3 activator counter-screen. shares compounds with STAT3 act-1. human cells, NF-kappaB reporter activation. activation (% of control), % at 5.7 µM. 1,200 compounds, 11% hits. AID 1309; in the data active means activation above about 120%;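 further: reporter induced by TNF-alpha stimulation; 100% = median of stimulated DMSO wells and 0% = no signal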
STAT1 act: STAT1 activation in STAT3 activator counter-screen | activation (% of control), % at 5.7 µM | shares compounds with STAT3 act-1 | NIH 3T3 STAT1-luciferase reporter, IFN-gamma, luminescence | 1,200 compounds, 13% hits | AID 1318;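 active means activation above the solvent-only control well mean plus 3 SD, set per screening run, cut at about 120% in these data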;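 further: 100% = IFN-gamma with DMSO median signal so 100% means no change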
AHR act confirm: human AHR activation, confirmation | shares compounds with AHR act | activation, % at 9 µM | 2,300 compounds, 87% hits | AID 2845 | human cells, AHR-responsive luciferase reporter, luminescence; in the data active means activation above about 49%;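 further: HepG2 hepatoma cells carrying a DRE-driven firefly luciferase reporter; 0% = vehicle wells and 100% = reference agonist wells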
PXR counter: PXR activation, counter-screen for AHR activators. shares compounds with AHR act. cell-based PXR reporter, luciferase luminescence. activation, % at 11.6 µM. 2,300 compounds, 88% hits; in the data active means activation above about 11%;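 further: human hepatoma DPX-2 cells expressing full-length human PXR; 0% = DMSO and 100% = reference agonist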
Target sequence (O75469 whole entry, looked up): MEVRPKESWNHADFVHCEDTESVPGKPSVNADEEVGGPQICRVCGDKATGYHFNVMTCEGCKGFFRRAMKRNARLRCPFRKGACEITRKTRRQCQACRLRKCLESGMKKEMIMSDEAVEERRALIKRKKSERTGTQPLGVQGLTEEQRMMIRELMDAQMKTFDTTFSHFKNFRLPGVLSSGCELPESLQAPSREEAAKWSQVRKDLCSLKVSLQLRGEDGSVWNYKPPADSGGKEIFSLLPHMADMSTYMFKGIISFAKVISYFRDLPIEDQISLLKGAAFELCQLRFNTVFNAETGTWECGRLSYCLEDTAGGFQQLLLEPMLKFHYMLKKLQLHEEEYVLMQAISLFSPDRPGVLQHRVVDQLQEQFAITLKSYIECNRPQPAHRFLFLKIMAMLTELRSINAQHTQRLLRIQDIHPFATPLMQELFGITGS
GAA30 counter: counter-screen for GAA850 frataxin promoter activators: GAA30 promoter activation | shares compounds with GAA850 FXN act | HEK293 lucGAA30 FXN promoter luciferase, 24 h; DMSO = 0%, 5 µM ipriflavone = 100% | activation, % at 6 µM | 1,900 compounds, 66% hits | AID 588350;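 active means mean activation above the mean of solvent-only control wells plus 3 SD, cut at about 22% in these data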;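 further: counterscreen of GAA850 promoter hits where activity marks nonselective or luminescence artifacts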
GAA850 confirm: GAA850 FXN promoter activation confirmation. shares compounds with GAA850 FXN act. HEK293 lucGAA850 FXN promoter luciferase reporter, 24 h; 100% = activation by SAHA. activation, % at 6 µM. 1,900 compounds, 86% hits;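 active means mean activation above a set limit taken from the primary screen, cut at about 8% in these data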;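 further: 0% = DMSO wells and 100% = 10 µM SAHA wells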
An asterisk follows results filed as active; . = no result given.

SMILES | GAA850 FXN act | AHR act | ABCB6 inh MLPCN | STAT3 act-1 | AHR act confirm | PXR counter | others
CO/N=C\CC(=O)Nc1ccc(Oc2ccccc2)cc1 | 2 | 1 | 96 | 108 | . | .
Brc1csc2ncccc12 | 3 | 2 | 98 | . | . | .
CSc1ccc(/C=C/C(=O)OCC(=O)N2CCN(c3ccccc3)CC2)cc1 | 2 | . | 98 | . | . | .
COc1cc2c(cc1OC)/C(=C/c1ccc(Br)cc1)C(=O)OC2 | 5 | 85* | 93 | 90 | 60* | 15*
Cc1ccc(N/C=C/C(=O)c2ccco2)c(O)c1 | 5 | 18 | 99 | . | . | .
O=C(/C=C/c1ccccc1)c1c[nH]c2ccccc12 | 12* | 84* | 98 | . | 93* | 32* | GAA30 counter=142*;GAA850 confirm=52*
Nc1nnc(SCC(=O)Nc2cccc3ccccc23)s1 | 1 | 7 | 95 | . | . | .
CC1=C(C(=O)OC2CCCCC2)C(c2ccccc2)NC(=O)N1 (stereo not drawn) | 2 | -3 | 98 | . | . | .
COc1ccc2c(c1)c(=O)oc1cc3oc(C)c(C)c3cc12 | . | . | . | 89 | . | .
COc1cc2c(cc1OC)-c1cc(N3CCCc4ccccc43)nc(=O)n1CC2 | 10* | 15 | 91 | 149* | . | . | STAT3 act-2=133*;NFkB act 2=103;STAT1 act=96;GAA30 counter=22;GAA850 confirm=16*
COc1cc2cnc(-c3ccccc3)cc2cc1OC | 6 | 114* | 101 | . | 122* | 14*
COC(=O)c1ccc(NC(=S)Nc2ccccn2)cc1 | 7 | -1 | 115 | 96 | . | .
Cc1nc(SCc2nc3c(F)cccc3[nH]2)c2oc3ccccc3c2n1 | 5 | 80* | 98 | . | 80* | 40*
CC/C(O)=C1\C(=O)CC(c2ccccc2)CC1=NC(C)C (stereo not drawn) | 1 | 123* | 93 | 103 | 3 | 128*
Cc1ccc(Nc2nc(N)c([N+](=O)[O-])c(N3CCOCC3)n2)cc1 | 6 | 81* | 98 | 94 | 77* | 22*
CCC(=O)Nc1ccc(NC(=O)c2cccc3c(Br)cccc23)cc1 | 2 | 0 | 98 | . | . | .
CCOC(=O)c1c(C)[nH]c(C(=O)N/N=C\c2ccccc2Cl)c1C | -4 | 81* | 97 | 80 | 73* | 15*
CNc1oc(/C=C/c2ccccc2)nc1C#N | 8.3* | 136* | 102 | 103 | 112* | 18* | GAA30 counter=133*;GAA850 confirm=40*
C#CCOC(=O)C(NC(=O)c1ccccc1)=C1CCCCC1 | 2 | 6 | 105 | 104 | . | .
CNc1ccccc1-c1nc2ccccc2n(C)c1=O | 0 | 113* | 105 | 95 | 107* | 41*
Cc1cccc(/N=C/c2c(O)n(Cc3ccc4c(c3)OCO4)c(=O)c3ccccc23)n1 | 0 | 1 | 96 | 96 | . | .
CCOC1=C2CN(S(=O)(=O)c3ccc(C)cc3)[C@@H](c3cccs3)C[C@H]2[C@H]2C(=O)N(c3ccccc3)C(=O)[C@H]2C1 | . | . | 99 | . | . | .
Cc1[nH]c2ccccc2c1/C=C/c1nc2ccccc2c(=O)[nH]1 | 8.2* | 166* | 97 | . | 91* | 55* | GAA30 counter=102*;GAA850 confirm=38*
Fc1cccc(/C=N/Nc2ncnc3nc[nH]c23)c1 | 10* | 105* | 95 | 79 | 78* | 33* | GAA30 counter=113*;GAA850 confirm=49*
CC1CC(C)CN(C(=S)Nc2ccc(OC(F)F)cc2)C1 (stereo not drawn) | 3 | 83* | 103 | 98 | 64* | 118*
SMILES | GAA850 FXN act | AHR act | ABCB6 inh MLPCN | STAT3 act-1 | AHR act confirm | PXR counter | others
COc1ccc(-c2nc3n(c2C)Cc2ccccc2-3)cc1 | 3 | 80* | 105 | . | 149* | 17*
CCn1c2ccccc2c2cc(NC(=O)CSc3nnc(-c4ccccc4)o3)ccc21 | -2 | 44 | 104 | 91 | . | .
Cc1ccc(Cn2c(C3CCCN3c3nc(C)cs3)nc3cc(C(=O)NCCCO)ccc32)cc1 (stereo not drawn) | -2 | 3 | 90 | . | . | .
COc1cc(NC(=O)c2cc(CC(C)C)on2)c(OC)cc1Cl | 1 | 91* | 96 | 136* | 86* | 15*
COc1cc(NC(=O)c2noc(C)c2[N+](=O)[O-])c(OC)cc1Cl | -2 | 80* | 102 | . | 102* | 30*
COc1ccc(NC(=O)c2cccs2)cc1NC(=O)c1ccco1 | 1 | 11 | 90 | 84 | . | .
Cc1nc(N2CCOCC2)c2oc3ccccc3c2n1 | -1 | 100* | 104 | 100 | 92* | 24*
CCOC(CNC(=O)c1cccn2c(=O)c3cc(Cl)ccc3nc12)OCC | -3 | 83* | 99 | 106 | 134* | 14*
COc1ccc(OC)c(CNc2ncc(-c3ccc(F)cc3)n2C)c1 | 0 | . | 94 | . | . | .
Cc1ccc(/C=N/Nc2ncnc3nc[nH]c23)cc1 | 17* | 115* | 94 | . | 104* | 84* | GAA30 counter=123*;GAA850 confirm=56*
COc1ccc(-c2cc(-c3ccccc3)n[nH]2)c(O)c1 | 8.2* | 125* | 101 | 89 | 73* | 17* | GAA30 counter=121*;GAA850 confirm=38*
CCOC(=O)CN1CC23C=CC(O2)C(C(=O)Nc2ccc(OCC)cc2)C3C1=O (stereo not drawn) | 1 | -2 | 91 | 97 | . | .
OCCN(Cc1ccccc1)CC(O)COc1ccc2c(c1)OCO2 (stereo not drawn) | 1 | 8 | 110 | . | . | .
COC(=O)c1ccc(C2NC(=S)N(c3ccccc3)C(C)=C2C(=O)Nc2ccccc2OC)cc1 (stereo not drawn) | 0 | 1 | 93 | 94 | . | .
O=C(CSCc1cccc(Br)c1)N=Nc1c(O)[nH]c2ccccc12 | 2 | 29 | 99 | 104 | . | .
O=C(CSc1cccs1)Nc1ccc(Cl)cc1 | 3 | 0 | 101 | . | . | .
COc1ccc(NC(=S)NNC(=O)Cn2nc(C(F)F)cc2C(F)F)cc1 | -1 | -1 | 100 | 105 | . | .
O=c1cc(-c2ccccc2)[nH]c2ccccc12 | 4 | 3 | 104 | 124 | . | .
COc1ccc(N2CCN(C(CNC(=O)C(=O)NCC(OC)OC)c3ccco3)CC2)cc1 (stereo not drawn) | 0 | -1 | 105 | . | . | .
